Values after ≈ are worked out from the molar mass of the structure shown.

Data set [1] concerns Escherichia coli. The conditions noted are these: HN1157.
A short description of data set [2]: Permeability across Escherichia coli HN1157/pHSG576oxa7 assessed as permeability coefficient in presence of proton uncoupler carbonyl cyanide meta-chlorophenylhydrazone. Format: ADME, organism-based. The conditions noted are these: not told, read-out: permeability.
Data set [3] relates to Escherichia coli. Put plainly: Antimicrobial activity against Escherichia coli HN1157/pHSG576oxa7. Format: functional.
For data set [4], the system named is Escherichia coli. Put plainly: Antimicrobial activity against Escherichia coli HN1157/pHSG576oxa7 assessed as minimal drug concentration. Format: functional. A digest of the protocol:
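The inoculum was grown overnight in modified LB broth with 10 μg/ml chloramphenicol to keep the plasmid, diluted to OD660 0.1 and streaked across the gradient. Plates were read after overnight incubation at 30°C.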

A short description of data set [5]: Lipophilicity, log P of the compound. Format: physicochemical. The following applies: octanol/water.
Substrate in data set [6]: Cc1onc(-c2ccccc2Cl)c1C(=O)N[C@@H]1C(=O)N2[C@@H]1SC(C)(C)[C@@H]2C(=O)O
The data set can be described thus: (§1) Activity at Escherichia coli isolate 7181 beta-lactamase OXA-7. A digest of the protocol:
(§2)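 Crude sonicates of E. coli HN1157 carrying low-copy pHSG576oxa7, grown 14 h at 30°C in modified LB with 10 μg/ml chloramphenicol (plus 0.1% glucose for some substrates). Extract equals OD600 0.025 cells (9.38 μg dry weight/ml) in 50 mM potassium phosphate, pH 7.0, 5 mM MgCl2. Penicillin hydrolysis stopped with TCA at 2 min. Microiodometric OD592 read after 30 min, minus a zero-time TCA blank. Km and Vmax expressed per mg cell dry weight.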

Substrate in data set [7]: Cc1onc(-c2c(Cl)cccc2Cl)c1C(=O)N[C@@H]1C(=O)N2[C@@H]1SC(C)(C)[C@@H]2C(=O)O
The description is as §1. A digest of the protocol: as §2

Substrate in data set [8]: Cc1onc(-c2ccccc2)c1C(=O)N[C@@H]1C(=O)N2[C@@H]1SC(C)(C)[C@@H]2C(=O)O
The description is as §1. In a few lines:
as §2

Substrate in data set [9]: CC1(C)S[C@@H]2[C@H](NC(=O)[C@H](NC(=O)N3CCNC3=O)c3ccccc3)C(=O)N2[C@H]1C(=O)O
The data set is described as §1. A digest of the protocol:
as §2

Substrate in data set [10]: CC1(C)S[C@@H]2[C@H](NC(=O)COc3ccccc3)C(=O)N2[C@H]1C(=O)O
Described as §1. A digest of the protocol:
as §2

Substrate in data set [11]: CCN1CCN(C(=O)N[C@@H](C(=O)N[C@@H]2C(=O)N3[C@@H]2SC(C)(C)[C@@H]3C(=O)O)c2ccccc2)C(=O)C1=O
Described as §1. In a few lines:
as §2

Substrate in data set [12]: CC1(C)S[C@@H]2[C@H](NC(=O)[C@H](NC(=O)N3CCN(S(C)(=O)=O)C3=O)c3ccccc3)C(=O)N2[C@H]1C(=O)O
The data set is described as §1. A digest of the protocol: as §2

As a reminder, the MIC is the lowest concentration that inhibits growth of the organism. Read a low MIC as greater potency. Broadly, the logP is the decadic logarithm of the partition coefficient of the neutral form, usually between octanol and water. Low readings indicate a more hydrophilic compound, high ones a more lipophilic compound. For `Cc1onc(-c2ccccc2)c1C(=O)N[C@@H]1C(=O)N2[C@@H]1SC(C)(C)[C@@H]2C(=O)O` [OXACILLIN], the K0.5 in data set [1] was determined as 0.97 µM. In addition, the Papp in data set [2] turned out to be 60 ×10⁻⁶ cm/s. This molecule returned an MIC in [3] of 282 µg/mL (≈ 702 µM). The Activity in data set [4] is 12 µM. In data set [5], this molecule yielded a logP of 2.1.
The like results for `Cc1onc(-c2c(Cl)cccc2Cl)c1C(=O)N[C@@H]1C(=O)N2[C@@H]1SC(C)(C)[C@@H]2C(=O)O` [DICLOXACILLIN] were, in that order, 0.53 µM, 60 ×10⁻⁶ cm/s, 560 µg/mL (≈ 1190 µM), 39 µM and 3.4.
In data set [1], `CC1(C)S[C@@H]2[C@H](NC(=O)[C@H](NC(=O)N3CCN(S(C)(=O)=O)C3=O)c3ccccc3)C(=O)N2[C@H]1C(=O)O` [MEZLOCILLIN] returned a K0.5 of 1.08 µM. The Papp in [2] stood at 50 ×10⁻⁶ cm/s. Further, the MIC in data set [3] was 30 µg/mL (≈ 55.6 µM). Moreover, the Activity in data set [4] was determined as 1.1 µM. The same molecule registered a logP in data set [5] of 0.67.
The matching figures for `CC1(C)S[C@@H]2[C@H](NC(=O)COc3ccccc3)C(=O)N2[C@H]1C(=O)O` [PENICILLIN V]: 0.82 µM, 70 ×10⁻⁶ cm/s, 178 µg/mL (≈ 508 µM), 33 µM and 1.54.
As to `CCN1CCN(C(=O)N[C@@H](C(=O)N[C@@H]2C(=O)N3[C@@H]2SC(C)(C)[C@@H]3C(=O)O)c2ccccc2)C(=O)C1=O` [PIPERACILLIN], the K0.5 in [1] worked out at 1.06 µM. The Papp in data set [2] is 30 ×10⁻⁶ cm/s. Moreover, the MIC in data set [3] stood at 46 µg/mL (≈ 88.9 µM). Besides, the Activity in data set [4] amounted to 1.2 µM. In data set [5], the lipophilicity (logP) worked out at 0.45.
The molecule `CC1(C)S[C@@H]2[C@H](NC(=O)[C@H](NC(=O)N3CCNC3=O)c3ccccc3)C(=O)N2[C@H]1C(=O)O` [AZLOCILLIN] showed a K0.5 in [1] of 1.06 µM. The Papp in data set [2] stood at 40 ×10⁻⁶ cm/s. In addition, the MIC in data set [3] came to 44 µg/mL (≈ 95.3 µM). Besides, in [4], the Activity was 1.3 µM. Further, the logP in data set [5] was determined as 0.71.
In [1], `Cc1onc(-c2ccccc2Cl)c1C(=O)N[C@@H]1C(=O)N2[C@@H]1SC(C)(C)[C@@H]2C(=O)O` [CLOXACILLIN] displayed a K0.5 of 0.91 µM. In addition, the Papp in data set [2] amounted to 60 ×10⁻⁶ cm/s. Further, the minimal inhibitory concentration (MIC) in data set [3] was found to be 295 µg/mL (≈ 677 µM). The Activity in data set [4] was 11 µM. The logP in data set [5] was found to be 2.8.
`CC1(C)S[C@@H]2[C@H](NC(=O)[C@H](N)c3ccccc3)C(=O)N2[C@H]1C(=O)O` [AMPICILLIN] showed an MIC in [3] of 39 µg/mL (≈ 112 µM). The Activity in [4] amounted to 2.9 µM. The same molecule displayed a log partition coefficient (logP) in data set [5] of -1.03.

B1: Beta-lactamase OXA-7 (Escherichia coli), P35695 (protein)
chain: MKTFAAYVITACLSSTALASSITENTFWNKEFSAEAVNGVFVLCKSSSKLACATNNLARASKEYLPASTFKIPNAIIGLETGVIKNEHQIFKWDGKPRAMKQWERDLSLRGAIQVSAVPVFQQIAREVGEVRMQKYLKKFSYGNQNISGGIDKFWLEGQLRISAVNQVEFLESLFLNKLSASKENQLIVKEALVTEAPEYLVHSKTGFSGVGTESNPGVAWWVGWVEKGAEVYFFAFNMDIDNENKLPLRKSIPTKIMASEGIIGG
The Km is the substrate concentration at which the rate is half of its maximum. For B1, the Km in data set [6] is 31 µM; in data set [7], 34 µM; in [8], 52 µM; in data set [9], 18 µM; in [10], 29 µM; in data set [11], 34 µM. The Km in [12] was found to be 29 µM.
